Measurements from ChEMBL document CHEMBL1132940, “Pharmacophore/receptor models for GABA(A)/BzR subtypes (alpha1beta3gamma2, alpha5beta3gamma2, and alpha6beta3gamma2) via a comprehensive ligand-mapping approach” (J Med Chem, 2000).

Tests used:
[1] = biological target: T1, GABA-A receptor; alpha-1/beta-3/gamma-2 (Homo sapiens, UniProt P14867+P18507+P28472); test: Binding affinity for human recombinant gamma-aminobutyric-acid (GABA) A receptor alpha-1-beta-3-gamma-2; type: protein-complex assay
T1 sequence (P14867 whole entry): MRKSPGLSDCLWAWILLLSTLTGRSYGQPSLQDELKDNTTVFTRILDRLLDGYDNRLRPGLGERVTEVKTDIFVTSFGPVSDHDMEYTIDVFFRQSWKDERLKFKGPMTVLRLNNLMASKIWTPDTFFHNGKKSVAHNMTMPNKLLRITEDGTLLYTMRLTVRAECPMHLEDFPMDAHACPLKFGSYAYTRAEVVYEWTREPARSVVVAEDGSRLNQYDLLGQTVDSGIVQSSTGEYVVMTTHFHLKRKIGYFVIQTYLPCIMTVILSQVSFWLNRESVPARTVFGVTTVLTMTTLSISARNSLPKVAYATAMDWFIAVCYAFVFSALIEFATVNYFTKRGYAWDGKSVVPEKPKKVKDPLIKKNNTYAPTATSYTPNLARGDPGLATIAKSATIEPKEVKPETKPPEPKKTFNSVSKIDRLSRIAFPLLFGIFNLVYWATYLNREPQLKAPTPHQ
T1 sequence (P18507 whole entry): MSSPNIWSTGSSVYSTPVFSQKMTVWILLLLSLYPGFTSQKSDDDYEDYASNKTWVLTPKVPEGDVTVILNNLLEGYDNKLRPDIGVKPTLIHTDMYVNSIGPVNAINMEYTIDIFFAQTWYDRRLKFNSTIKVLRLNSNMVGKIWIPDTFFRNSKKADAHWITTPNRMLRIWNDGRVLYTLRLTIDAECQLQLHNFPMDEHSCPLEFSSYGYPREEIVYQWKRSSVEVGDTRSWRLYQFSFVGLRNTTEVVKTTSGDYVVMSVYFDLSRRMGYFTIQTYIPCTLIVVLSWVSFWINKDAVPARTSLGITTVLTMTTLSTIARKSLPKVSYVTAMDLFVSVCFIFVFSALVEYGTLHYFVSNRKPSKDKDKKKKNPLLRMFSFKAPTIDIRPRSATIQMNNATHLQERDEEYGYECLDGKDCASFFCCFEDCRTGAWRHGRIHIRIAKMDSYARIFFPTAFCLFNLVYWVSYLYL
T1 sequence (P28472 whole entry): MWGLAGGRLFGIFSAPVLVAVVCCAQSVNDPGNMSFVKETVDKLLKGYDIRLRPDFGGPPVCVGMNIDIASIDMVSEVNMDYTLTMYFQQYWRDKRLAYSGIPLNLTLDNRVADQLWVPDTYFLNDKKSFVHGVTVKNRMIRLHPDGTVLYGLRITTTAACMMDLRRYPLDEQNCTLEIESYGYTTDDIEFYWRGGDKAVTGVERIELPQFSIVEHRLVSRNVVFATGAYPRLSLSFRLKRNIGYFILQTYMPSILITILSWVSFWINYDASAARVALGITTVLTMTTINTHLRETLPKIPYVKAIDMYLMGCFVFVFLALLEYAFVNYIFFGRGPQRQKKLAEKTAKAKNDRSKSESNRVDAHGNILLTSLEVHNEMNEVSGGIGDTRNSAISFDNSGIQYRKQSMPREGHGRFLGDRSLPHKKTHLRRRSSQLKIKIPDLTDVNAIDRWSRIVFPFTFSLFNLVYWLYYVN

[2] = biological target: GABA-A receptor; alpha-6/beta-3/gamma-2 (Homo sapiens, UniProt P18507+P28472+Q16445); test: Binding affinity for human recombinant gamma-aminobutyric-acid (GABA) A receptor alpha-6-beta-3-gamma-2; type: protein-complex assay
Procedure, shortened: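 Ltk⁻ cells expressing human α6β3γ2 were harvested by scraping into PBS, centrifuged at 3000g and resuspended in 10 mM KH₂PO₄/100 mM KCl (pH 7.4). Incubation was 1 h at 4 °C with filter harvest and scintillation counting.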

[3] = biological target: T2, GABA-A receptor; alpha-3/beta-3/gamma-2 (Homo sapiens, UniProt P18507+P28472+P34903); test: Binding affinity for human recombinant gamma-aminobutyric-acid (GABA) A receptor alpha-3-beta-3-gamma-2; type: protein-complex assay
T2 sequence (P18507 whole entry): T1 sequence (P18507 whole entry)
T2 sequence (P28472 whole entry): T1 sequence (P28472 whole entry)
T2 sequence (P34903 whole entry): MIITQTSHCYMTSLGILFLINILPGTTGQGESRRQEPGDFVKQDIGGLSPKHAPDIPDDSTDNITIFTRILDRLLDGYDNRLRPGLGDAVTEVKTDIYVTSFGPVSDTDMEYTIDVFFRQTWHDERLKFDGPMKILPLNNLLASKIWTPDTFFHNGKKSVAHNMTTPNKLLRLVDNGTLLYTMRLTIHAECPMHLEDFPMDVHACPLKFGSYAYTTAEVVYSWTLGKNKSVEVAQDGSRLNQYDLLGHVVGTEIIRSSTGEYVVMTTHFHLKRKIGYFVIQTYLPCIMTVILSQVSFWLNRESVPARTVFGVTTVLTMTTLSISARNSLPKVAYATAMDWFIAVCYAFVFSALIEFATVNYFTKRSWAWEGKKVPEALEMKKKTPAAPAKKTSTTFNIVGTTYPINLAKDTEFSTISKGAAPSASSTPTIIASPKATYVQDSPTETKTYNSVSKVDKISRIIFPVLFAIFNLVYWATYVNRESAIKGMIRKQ

[4] = Selectivity ratio of alpha1 beta-3 gamma2 GABA A / BzR and alpha5 beta-3 gamma2 GABA A / BzR
[5] = biological target: T3, GABA-A receptor; alpha-2/beta-3/gamma-2 (Homo sapiens, UniProt P18507+P28472+P47869); test: Binding affinity to human recombinant gamma-aminobutyric-acid (GABA) A receptor alpha-2-beta-3-gamma-2; type: protein-complex assay
T3 sequence (P18507 whole entry): T1 sequence (P18507 whole entry)
T3 sequence (P28472 whole entry): T1 sequence (P28472 whole entry)
T3 sequence (P47869 whole entry): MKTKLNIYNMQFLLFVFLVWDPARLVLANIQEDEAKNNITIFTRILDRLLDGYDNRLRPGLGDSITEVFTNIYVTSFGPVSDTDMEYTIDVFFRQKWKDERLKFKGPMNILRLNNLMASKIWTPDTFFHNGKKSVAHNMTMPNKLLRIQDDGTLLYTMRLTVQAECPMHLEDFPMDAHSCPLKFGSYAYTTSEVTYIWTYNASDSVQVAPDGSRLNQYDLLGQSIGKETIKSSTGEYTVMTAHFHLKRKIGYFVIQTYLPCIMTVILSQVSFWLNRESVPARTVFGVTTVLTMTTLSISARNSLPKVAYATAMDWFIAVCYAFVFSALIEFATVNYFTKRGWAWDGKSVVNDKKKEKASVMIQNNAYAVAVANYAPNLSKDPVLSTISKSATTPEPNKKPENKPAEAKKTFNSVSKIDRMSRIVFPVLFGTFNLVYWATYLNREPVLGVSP

[6] = biological target: T4, GABA-A receptor; alpha-5/beta-3/gamma-2 (Homo sapiens, UniProt P18507+P28472+P31644); test: Binding affinity for human recombinant gamma-aminobutyric-acid (GABA) A receptor alpha-5-beta-3-gamma-2; type: protein-complex assay
T4 sequence (P18507 whole entry): T1 sequence (P18507 whole entry)
T4 sequence (P28472 whole entry): T1 sequence (P28472 whole entry)
T4 sequence (P31644 whole entry): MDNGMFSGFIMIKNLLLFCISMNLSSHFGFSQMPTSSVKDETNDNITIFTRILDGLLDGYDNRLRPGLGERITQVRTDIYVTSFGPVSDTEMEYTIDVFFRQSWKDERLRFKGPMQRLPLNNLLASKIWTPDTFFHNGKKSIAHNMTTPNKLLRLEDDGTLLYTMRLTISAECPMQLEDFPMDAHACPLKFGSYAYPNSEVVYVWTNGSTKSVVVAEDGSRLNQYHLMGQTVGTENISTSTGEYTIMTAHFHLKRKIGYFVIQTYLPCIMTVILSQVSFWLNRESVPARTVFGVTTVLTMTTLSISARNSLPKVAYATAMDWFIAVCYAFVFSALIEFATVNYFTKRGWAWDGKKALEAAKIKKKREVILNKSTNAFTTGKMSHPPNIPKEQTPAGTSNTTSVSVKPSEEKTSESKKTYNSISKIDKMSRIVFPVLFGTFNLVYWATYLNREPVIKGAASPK

Chain of GABA-A receptor; alpha-6/beta-3/gamma-2 (Q16445 whole entry, one chain of several): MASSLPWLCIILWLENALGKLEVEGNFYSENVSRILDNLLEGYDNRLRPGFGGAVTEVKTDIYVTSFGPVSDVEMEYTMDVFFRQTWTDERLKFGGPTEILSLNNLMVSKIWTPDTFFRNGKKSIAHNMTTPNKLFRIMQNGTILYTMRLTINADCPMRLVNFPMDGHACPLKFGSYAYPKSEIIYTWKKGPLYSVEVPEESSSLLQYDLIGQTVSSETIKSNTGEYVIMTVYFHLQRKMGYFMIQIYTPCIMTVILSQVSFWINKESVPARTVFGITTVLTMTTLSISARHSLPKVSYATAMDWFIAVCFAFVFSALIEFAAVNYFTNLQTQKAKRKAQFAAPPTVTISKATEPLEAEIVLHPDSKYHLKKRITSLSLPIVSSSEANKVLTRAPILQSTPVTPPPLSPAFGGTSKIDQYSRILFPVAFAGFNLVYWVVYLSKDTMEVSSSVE

| SMILES | Ki [1] [nM] | Ki [2] [nM] | Ki [3] [nM] | Ratio [4] | Ki [5] [nM] | Ki [6] [nM] |
| --- | --- | --- | --- | --- | --- | --- |
| O=C1CN=C(c2cccs2)c2cc(F)ccc2N1 | 175 | > 300 | 405 | 1.17 | 335 | 150 |
| COc1ccc2c(c1)[nH]c1c2ncc2[nH]c3ccccc3c21 | 3.4 | > 10000 | 11 |  | 11.7 | 225 |
| c1cnc2c3[nH]cc4[nH]c5ccccc5c4c-3nc2c1 | 28 | > 10000 | 156 |  | 118 | 1000 |
| CCOC(=O)c1cc2c3cc(OCc4ccccc4)ccc3nc-2c[nH]1 | 7.2 | > 10000 | 284 |  | 169 | 271 |
| CN1C(=O)CN=C(C2CCC2)c2cc(F)ccc21 | > 300 | > 300 | > 300 |  | > 300 | > 300 |
| CCOC(=O)c1[nH]cc2nc3ccc(OCc4ccc5ccccc5c4)cc3c-2c1CC | 183 | > 10000 | 300 |  | 291 | 270 |
| CCCC(=O)c1cc2c(cn1)[nH]c1ccccc12 | 2.1 | > 3000 | 21 |  | 16 | 995 |
| CN1C(=O)CN=C(c2ccco2)c2cc(Cl)ccc21 | > 0.23 | > 300 | > 0.12 |  | > 0.17 | > 0.44 |
| O=c1c2cnc3ccc(Cl)cc3c2[nH]n1-c1ccccc1 | 0.23 | 17.3 | 0.12 |  | 0.17 | 0.44 |
| COc1ccc2ncc3c(=O)n(-c4ccccc4)[nH]c3c2c1 | 0.11 | > 10 | 0.09 |  | 0.1 | 0.2 |
| Clc1cc2c(cn1)[nH]c1ccccc12 | 60.4 | > 10000 | 126 |  | 125 | 1000 |
| CN1C(=O)CN=C(c2ccsc2)c2cc(Cl)ccc21 | > 300 | > 300 | > 300 |  | > 300 | > 300 |
| CC(C)c1nc(-c2ncn3c2CN(C)C(=O)c2c(Cl)cccc2-3)no1 | 0.4 | 227 | 1.16 |  | 2.08 | 1.54 |
| c1ccc2c(c1)[nH]c1cnc3c4cccnc4[nH]c3c12 | 2.2 | > 10000 | 16.3 |  | 11.5 | 200 |
